A short description of data set [1]: folding enthalpy; higher = less favourable; fluorescence melt of hairpins on a sequencing array, two-state fit. Particulars: sodium 0.088 M. In a few lines: (§1)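 Library hairpins on a sequenced MiSeq flow cell carried annealed Cy3 and quencher oligos, and their Cy3 fluorescence was imaged in 50 mM Na-HEPES pH 8.0 with 25 mM NaCl, in 2.5 °C steps up to 60 °C. Signals were normalised to Cy3 before quenching and to control constructs. Melting temperature and folding enthalpy were obtained from bootstrapped two-state fits, combined by inverse-variance weighting across four replicates, and the fitted temperatures were then raised by 9.35 °C to match UV melts.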

Data set [2] in a line: melting temperature; fluorescence melt of hairpins on a sequencing array, two-state fit, raised by 9.35 °C to match UV melts. Particulars: sodium 0.088 M. In a few lines: as §1

For the sequence GCAGCTCGAAAGAGTGC (((.(((....)))))), in data set [1], the folding enthalpy is -30 kcal/mol. For the same sequence, the Tm in data set [2] was found to be 51.4 °C.
The corresponding values for GCAGCTGGAAACGGCTGC (((((.(....).))))) are -46.1 kcal/mol and 60.2 °C.
For the sequence GCAGCTGGAAACGGTTGC (((.(.(....).).))), in data set [1], the folding enthalpy is -29.1 kcal/mol. Moreover, the Tm in data set [2] is 41.1 °C.
On the same counts, the results for GCAGGAGCGAAAGCTTGC (((..(((....)))))) are -16.5 kcal/mol and 44.2 °C.
For the sequence GCAGGAGGAAACTCCTAC (.(((((....))))).), the folding enthalpy in data set [1] is -15.2 kcal/mol. Moreover, in data set [2], the Tm is 37.8 °C.
The corresponding values for GCAGGAGGAAACTCTTGC (((.(((....))).))) are -34.8 kcal/mol and 46.7 °C.
On the same counts, the results for GCAGGCCGAAAGGCTTGC (((.(((....))).))) are -29.2 kcal/mol and 69.1 °C.
For the sequence GCAGGCGAAAGCCATGC ((((((....))).))), in data set [1], the folding enthalpy was -19.9 kcal/mol. Also, the Tm in data set [2] was found to be 61 °C.
Consider GCAGGCGAAAGCCGCTGC ((((((....)))..))), for which, in data set [1], the folding enthalpy is -14.8 kcal/mol. Also, the Tm in data set [2] is 68 °C.
On the same counts, the results for GCAGGCGAAAGCCTTTGC ((((((....)))..))) are -11 kcal/mol and 41 °C.
For GCAGGGCGAAAGCCTTGC (((.(((....))).))), in data set [1], the folding enthalpy is -40.3 kcal/mol. In data set [2], the Tm was found to be 61.2 °C.
On the same counts, the results for GCAGGGCGAAAGCTATGC (((..((....))..))) are -20.4 kcal/mol and 54.1 °C.
GCAGGGCGAAAGCTCCGC ((.(.((....)).).)): the folding enthalpy in data set [1] was -17.6 kcal/mol. In data set [2], the Tm was 49.5 °C.
The corresponding values for GCAGGGCGAAAGCTGTGC (((..((....))..))) are -21.7 kcal/mol and 52.2 °C.
The corresponding values for GCAGGTCGAAAGACATGC (((.(((....))).))) are -40.4 kcal/mol and 64.2 °C.
Take GCAGGTCGAAAGACGTGC (((.(((....))).))): the folding enthalpy in data set [1] is -42.9 kcal/mol. In addition, in data set [2], the Tm is 62.8 °C.
With GCAGGTTCGAAAGAATGC (((..(((....)))))), the folding enthalpy in data set [1] was -11.1 kcal/mol. For the same sequence, the Tm in data set [2] was found to be 30.9 °C.
The corresponding values for GCAGTACGAAAGTAGTGC (((.(((....))).))) are -47 kcal/mol and 57.6 °C.
The corresponding values for GCAGTACGAAAGTATGC (((.(((....)))))) are -31.3 kcal/mol and 48.4 °C.
With GCAGTAGGAAACTGTTGC (((..((....))..))), in data set [1], the folding enthalpy was -18.3 kcal/mol. Moreover, the Tm in data set [2] was 32.2 °C.
The corresponding values for GCAGTCCCGAAAGGGTGC (((..(((....)))))) are -15.3 kcal/mol and 43.5 °C.
The corresponding values for GCAGTCCGAAAGGATGC (((.(((....)))))) are -32.1 kcal/mol and 52.3 °C.
The corresponding values for GCAGTCGAAAGACCATGC ((((((....)))..))) are -16.2 kcal/mol and 35.1 °C.
As to GCAGTCGAAAGACCCTGC ((((((....)))..))), in data set [1], the folding enthalpy is -17.3 kcal/mol. The Tm in data set [2] was found to be 33 °C.
The corresponding values for GCAGTCGAAAGACCTGC ((((((....))).))) are -29.9 kcal/mol and 51.2 °C.
The corresponding values for GCAGTCGAAAGACGGTGC ((((((....)))..))) are -19 kcal/mol and 48.5 °C.
On the same counts, the results for GCAGTCGAAAGACGTGC ((((((....))).))) are -17.4 kcal/mol and 51.8 °C.
In the case of GCAGTCGAAAGACGTTGC ((((((....)))..))), in data set [1], the folding enthalpy was -17 kcal/mol. Further, in data set [2], the Tm was 45.9 °C.
On the same counts, the results for GCAGTGCGAAAGCAACGC ((..(((....)))..)) are -15.1 kcal/mol and 58.7 °C.
The corresponding values for GCAGTGCGAAAGCACCGC ((.((((....)))).)) are -17.4 kcal/mol and 62 °C.
The corresponding values for GCAGTGCGAAAGCAGTGC (((.(((....))).))) are -37.9 kcal/mol and 66.4 °C.
On to GCAGTGCGAAAGCATGGC ((..(((....)))..)), for which, in data set [1], the folding enthalpy is -19.2 kcal/mol. The Tm in data set [2] amounted to 54 °C.
On the same counts, the results for GCAGTGCGAAAGCCCCGC ((.(.((....)).).)) are -10.3 kcal/mol and 41.1 °C.
Regarding GCAGTGCGAAAGCCCGGC ((.(.((....)).).)), the folding enthalpy in data set [1] was -18.4 kcal/mol. Also, the Tm in data set [2] amounted to 45 °C.
On the same counts, the results for GCAGTGCGAAAGCGCCGC ((.(.((....)).).)) are -17.9 kcal/mol and 52 °C.
On to GCAGTGCGAAAGCTCGGC ((.(.((....)).).)), for which the folding enthalpy in data set [1] is -25.6 kcal/mol. In addition, the Tm in data set [2] worked out at 54.3 °C.
On to GCAGTGCGAAAGCTCTGC ((((.((....)).)))), for which the folding enthalpy in data set [1] is -40.3 kcal/mol. Moreover, in data set [2], the Tm turned out to be 65.8 °C.
On the same counts, the results for GCAGTTCCGAAAGGATGC (((..(((....)))))) are -17.8 kcal/mol and 36.7 °C.
On the same counts, the results for GCAGTTCGAAAGAATTGC (((.(((....))).))) are -38.5 kcal/mol and 52.6 °C.
The corresponding values for GCAGTTGGAAACAATTGC (((.(((....))).))) are -31.2 kcal/mol and 46.9 °C.
Take GCATAACCGAAAGGTTGC (((..(((....)))))): the folding enthalpy in data set [1] was -15.4 kcal/mol. Besides, the Tm in data set [2] worked out at 46.6 °C.
As to GCATAACGAAAGTTCTGC (((.(((....))).))), the folding enthalpy in data set [1] is -35.4 kcal/mol. The Tm in data set [2] amounted to 45.6 °C.
On the same counts, the results for GCATAAGCGAAAGCTTGC (((..(((....)))))) are -14.7 kcal/mol and 46.3 °C.
The corresponding values for GCATAAGGAAACTTGTGC (((.(((....))).))) are -25.8 kcal/mol and 45.1 °C.
On the same counts, the results for GCATACGAAAGTAGTTGC ((((((....)))..))) are -17.5 kcal/mol and 33.1 °C.
GCATACGAAAGTATATGC ((((((....)))..))): the folding enthalpy in data set [1] was -24.7 kcal/mol. The Tm in data set [2] worked out at 41.9 °C.
On the same counts, the results for GCATACGAAAGTATGC ((((((....)))))) are -35.3 kcal/mol and 67.9 °C.
The corresponding values for GCATAGAAATATGC (((((....))))) are -21.9 kcal/mol and 43.3 °C.
Consider GCATAGCGAAAGCAAGGC ((.(.((....)).).)), for which the folding enthalpy in data set [1] was -14 kcal/mol. In addition, the Tm in data set [2] is 37.9 °C.
On the same counts, the results for GCATAGCGAAAGCAGTGC (((..((....))..))) are -17 kcal/mol and 53.7 °C.
On the same counts, the results for GCATAGCGAAAGCGAGGC ((.(.((....)).).)) are -13.3 kcal/mol and 54.4 °C.
On the same counts, the results for GCATAGCGAAAGCTGAGC ((..(((....)))..)) are -15.7 kcal/mol and 46 °C.
Regarding GCATAGGGAAACCTGTGC (((.(((....))).))), the folding enthalpy in data set [1] was -33.6 kcal/mol. For the same sequence, the Tm in data set [2] was 50.3 °C.
With GCATATCGAAAGATGTGC (((.(((....))).))), the folding enthalpy in data set [1] was -36.5 kcal/mol. The Tm in data set [2] is 55.4 °C.
On to GCATATCGAAAGATTGC (((.(((....)))))), for which, in data set [1], the folding enthalpy was -25.9 kcal/mol. In addition, the Tm in data set [2] turned out to be 46.6 °C.
The corresponding values for GCATCAACGAAAGTTTGC (((..(((....)))))) are -16.9 kcal/mol and 30.8 °C.
Take GCATCAGGAAACTAATGC ((((.((....)).)))): the folding enthalpy in data set [1] is -22.6 kcal/mol. In addition, in data set [2], the Tm amounted to 31.5 °C.
The corresponding values for GCATCAGGAAACTGACGC ((.((((....)))).)) are -30 kcal/mol and 44.5 °C.
On the same counts, the results for GCATCATCGAAAGATTGC (((..(((....)))))) are -19.8 kcal/mol and 30.8 °C.
On the same counts, the results for GCATCCGAAAGGAAATGC ((((((....)))..))) are -25.3 kcal/mol and 46.1 °C.
As for GCATCCGAAAGGAGCTGC ((((((....)))..))), the folding enthalpy in data set [1] was -19.2 kcal/mol. Besides, the Tm in data set [2] was 50.6 °C.
The corresponding values for GCATCCGAAAGGAGTTGC ((((((....)))..))) are -15.4 kcal/mol and 37.9 °C.
As to GCATCCGAAAGGATCTGC ((((((....)))..))), the folding enthalpy in data set [1] was -17.1 kcal/mol. The Tm in data set [2] was 46.5 °C.
On to GCATCCGGAAACGGATAC (.(((((....))))).), for which the folding enthalpy in data set [1] was -16.9 kcal/mol. The Tm in data set [2] was determined as 39.7 °C.
Consider GCATCGCGAAAGCATTGC (((..((....))..))), for which, in data set [1], the folding enthalpy was -13.1 kcal/mol. In addition, the Tm in data set [2] was determined as 37.7 °C.
On the same counts, the results for GCATCGCGAAAGCCAAGC ((.(.((....)).).)) are -9.2 kcal/mol and 27.5 °C.
On the same counts, the results for GCATCGCGAAAGCCGTGC (((..((....))..))) are -19.3 kcal/mol and 45.1 °C.
The corresponding values for GCATCGCGAAAGCGTGGC ((..(((....)))..)) are -15.8 kcal/mol and 54.7 °C.
In the case of GCATCGCGAAAGCTACGC ((.(.((....)).).)), the folding enthalpy in data set [1] was -8.55 kcal/mol. Moreover, the Tm in data set [2] was 32.8 °C.
On the same counts, the results for GCATCGGGAAACCAACGC ((.(.((....)).).)) are -17.7 kcal/mol and 28.3 °C.
Consider GCATCGGGAAACCGACGC ((.((((....)))).)), for which the folding enthalpy in data set [1] is -42.1 kcal/mol. Moreover, the Tm in data set [2] is 50.4 °C.
On the same counts, the results for GCATCGGGAAACTGATGC (((((.(....).))))) are -37.2 kcal/mol and 55.7 °C.
As for GCATCTGCGAAAGCATGC (((..(((....)))))), the folding enthalpy in data set [1] was -14.4 kcal/mol. For the same sequence, in data set [2], the Tm is 39.8 °C.
